{
  "source": "ChEMBL document CHEMBL1142952",
  "about": "“Design, synthesis, and activity of 2-imidazol-1-ylpyrimidine derived inducible nitric oxide synthase dimerization inhibitors” (J Med Chem, 2007)",
  "key": {"[1]": {"tested_on": "Sf9", "test": "Selectivity ratio, IC50 for ecNOS/IC50 for iNOS using tetracycline-induced system in SF9 cells", "assay_type": "cell-based", "details": "Homo sapiens", "procedure,_shortened": "(§1)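 SF9 cells carrying a tetracycline-induced system expressing one NOS isoform (iNOS, ecNOS or bcNOS); cellular NO formation inhibition measured, compounds up to 10 µM.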"}, "[2]": {"target": "Nitric oxide synthase, inducible (Homo sapiens, UniProt P35228)", "sequence (P35228 whole entry)": "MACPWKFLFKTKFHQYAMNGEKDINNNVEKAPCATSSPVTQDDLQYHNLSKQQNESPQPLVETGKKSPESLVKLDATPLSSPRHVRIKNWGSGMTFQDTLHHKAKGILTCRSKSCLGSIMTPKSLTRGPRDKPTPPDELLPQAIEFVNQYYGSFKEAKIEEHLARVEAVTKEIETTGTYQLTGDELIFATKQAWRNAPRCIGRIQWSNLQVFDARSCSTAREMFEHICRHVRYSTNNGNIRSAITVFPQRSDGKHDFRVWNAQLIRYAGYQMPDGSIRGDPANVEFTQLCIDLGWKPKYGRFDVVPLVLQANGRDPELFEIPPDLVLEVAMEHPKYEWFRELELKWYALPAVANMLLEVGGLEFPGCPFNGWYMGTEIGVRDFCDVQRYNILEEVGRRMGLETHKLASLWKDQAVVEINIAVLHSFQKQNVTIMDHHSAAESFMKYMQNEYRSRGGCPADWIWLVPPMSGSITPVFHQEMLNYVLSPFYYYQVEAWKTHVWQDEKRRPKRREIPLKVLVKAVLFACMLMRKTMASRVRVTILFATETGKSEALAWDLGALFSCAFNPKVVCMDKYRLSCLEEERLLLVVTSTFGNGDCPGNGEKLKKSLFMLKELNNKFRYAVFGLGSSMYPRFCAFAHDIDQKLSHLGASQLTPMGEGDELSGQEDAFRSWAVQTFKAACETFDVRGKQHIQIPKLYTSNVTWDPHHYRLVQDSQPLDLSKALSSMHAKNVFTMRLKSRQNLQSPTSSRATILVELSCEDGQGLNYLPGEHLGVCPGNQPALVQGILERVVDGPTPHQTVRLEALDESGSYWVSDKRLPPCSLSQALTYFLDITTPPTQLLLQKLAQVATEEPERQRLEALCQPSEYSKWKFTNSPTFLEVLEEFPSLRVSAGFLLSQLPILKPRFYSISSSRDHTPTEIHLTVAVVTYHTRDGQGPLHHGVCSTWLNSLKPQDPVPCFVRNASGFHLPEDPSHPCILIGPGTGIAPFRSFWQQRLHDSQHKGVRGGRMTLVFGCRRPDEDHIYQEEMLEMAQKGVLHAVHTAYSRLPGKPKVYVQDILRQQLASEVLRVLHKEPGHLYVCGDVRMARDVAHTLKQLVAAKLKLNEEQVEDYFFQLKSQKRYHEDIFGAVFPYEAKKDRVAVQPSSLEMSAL", "test": "Inhibition of cytokine-induced iNOS expressed in human A172 cells assessed as inhibition of NO formation", "assay_type": "cell-based, A 172"}, "[3]": {"target": "Nitric oxide synthase, inducible (Rattus norvegicus) (UniProt Q06518)", "sequence (Q06518 whole entry)": "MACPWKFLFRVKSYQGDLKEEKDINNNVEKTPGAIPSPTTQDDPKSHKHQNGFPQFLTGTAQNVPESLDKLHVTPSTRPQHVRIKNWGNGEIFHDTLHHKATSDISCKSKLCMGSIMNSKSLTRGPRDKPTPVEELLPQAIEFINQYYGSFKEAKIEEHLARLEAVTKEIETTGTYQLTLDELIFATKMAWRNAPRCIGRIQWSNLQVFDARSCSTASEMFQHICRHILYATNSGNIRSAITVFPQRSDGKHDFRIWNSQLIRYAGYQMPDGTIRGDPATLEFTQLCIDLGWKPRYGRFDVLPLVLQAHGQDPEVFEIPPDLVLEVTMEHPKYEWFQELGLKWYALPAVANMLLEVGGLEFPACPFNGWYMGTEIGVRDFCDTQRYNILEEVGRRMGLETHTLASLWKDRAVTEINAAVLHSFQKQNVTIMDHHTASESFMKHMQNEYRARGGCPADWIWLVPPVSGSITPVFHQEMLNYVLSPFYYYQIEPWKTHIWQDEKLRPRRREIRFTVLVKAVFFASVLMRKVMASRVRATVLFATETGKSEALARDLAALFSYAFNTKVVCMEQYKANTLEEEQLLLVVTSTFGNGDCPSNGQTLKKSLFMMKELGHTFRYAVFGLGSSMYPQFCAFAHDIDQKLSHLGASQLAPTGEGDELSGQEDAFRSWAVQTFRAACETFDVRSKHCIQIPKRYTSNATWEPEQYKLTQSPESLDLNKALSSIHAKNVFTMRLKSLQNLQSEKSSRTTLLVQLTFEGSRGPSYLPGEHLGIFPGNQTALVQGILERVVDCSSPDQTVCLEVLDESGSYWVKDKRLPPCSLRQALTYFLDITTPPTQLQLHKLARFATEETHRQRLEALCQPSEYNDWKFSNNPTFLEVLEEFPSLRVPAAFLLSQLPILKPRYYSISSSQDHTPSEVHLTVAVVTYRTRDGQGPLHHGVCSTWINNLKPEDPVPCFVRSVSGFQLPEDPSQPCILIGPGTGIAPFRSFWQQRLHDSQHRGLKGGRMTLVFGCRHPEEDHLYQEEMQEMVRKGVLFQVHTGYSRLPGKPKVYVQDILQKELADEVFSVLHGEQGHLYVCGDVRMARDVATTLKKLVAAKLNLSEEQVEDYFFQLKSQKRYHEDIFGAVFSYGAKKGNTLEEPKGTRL", "test": "Activity against rat cerebellum iNOS upto 1 uM"}, "[4]": {"tested_on": "BSC-1", "test": "Selectivity ratio, IC50 for bcNOS/IC50 for iNOS using vaccinia virus-induced system in BSC1 cells", "assay_type": "cell-based", "details": "Homo sapiens", "procedure,_shortened": "(§2)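 For each compound, the IC50 against bcNOS (b/i) or ecNOS (e/i) is divided by the iNOS IC50 from the same BSC-1 vaccinia system.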"}, "[5]": {"tested_on": "Sf9", "test": "Selectivity ratio, IC50 for bcNOS/IC50 for iNOS using tetracycline-induced system in SF9 cells", "assay_type": "cell-based", "details": "Homo sapiens", "procedure,_shortened": "as §1"}, "[6]": {"test": "Inhibition of tetracycline system-induced human NOS expressed in SF9 cells", "procedure,_shortened": "as §1"}, "[7]": {"tested_on": "BSC-1", "test": "Selectivity ratio, IC50 for ecNOS/IC50 for iNOS using vaccinia virus-induced system in BSC1 cells", "assay_type": "cell-based", "details": "Homo sapiens", "procedure,_shortened": "as §2"}, "[8]": {"test": "Inhibition of vaccinia virus system-induced human NOS expressed in BSC1 cells", "assay_type": "cell-based", "details": "bsc-1"}, "[9]": {"test": "Half life in rat at 10 mg/kg, iv", "assay_type": "ADME, organism-based", "set-up": "dose 10 mg/kg, route intravenous", "details": "in vivo"}, "[10]": {"tested_on": "Rattus norvegicus", "test": "Amelioration of adjuvant-induced arthritis in sc dosed Lewis rat", "assay_type": "functional, organism-based", "procedure,_shortened": "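Adult male Lewis rats immunized intradermally at the proximal tail with Mycobacterium butyricum in incomplete Freund's adjuvant (10 mg/mL, 0.1 mL). Starting the next day, dosed subcutaneously at 3, 10 or 30 mg/kg or vehicle twice daily (12 h apart); naive group untreated; 10 rats per group. Weighed and clinically scored (0-4 per limb) 3 times weekly; radiological scoring; sacrifice at day 34-35.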"}, "[11]": {"test": "Bioavailability in dog at 3 mg/kg, po", "assay_type": "ADME, organism-based, Canis lupus familiaris", "details": "in vivo"}, "[12]": {"test": "Clearance in dog at 3 mg/kg", "assay_type": "ADME, organism-based, Canis lupus familiaris", "set-up": "dose 3 mg/kg", "details": "in vivo"}, "[13]": {"test": "Bioavailability in po and iv dosed rat 10 mg/kg, po", "assay_type": "ADME, organism-based", "details": "in vivo"}, "[14]": {"test": "Half life in dog at 3 mg/kg, iv", "assay_type": "ADME, organism-based, Canis lupus familiaris", "set-up": "dose 3 mg/kg, route intravenous", "details": "in vivo"}},
  "note": "Activity calls are given as the source filed them.",
  "data": [
    {"smiles": "COC(=O)N1CCN(c2ccnc(-n3ccnc3)n2)C(CC(=O)NCc2ccc3c(c2)OCO3)C1", "note": "(stereo unspecified)", "values": [
      {"measurement": "Ratio IC50", "setting": "[1]", "value": 82},
      {"measurement": "IC50", "setting": "[2]", "value": 0.38, "unit": "nM"},
      {"measurement": "Activity", "setting": "[3]", "value": "inactive"},
      {"measurement": "Ratio IC50", "setting": "[4]", "value": 5},
      {"measurement": "Ratio IC50", "setting": "[5]", "value": 25},
      {"measurement": "IC50", "setting": "[6]", "value": 12, "unit": "nM"},
      {"measurement": "Ratio IC50", "setting": "[7]", "value": 1700},
      {"measurement": "IC50", "setting": "[8]", "value": 24, "unit": "nM"}
    ]},
    {"smiles": "Cc1cc(N2CCC[C@@H]2C(=O)NCCc2ccc3c(c2)OCO3)nc(-n2ccnc2)n1", "values": [
      {"measurement": "Ratio IC50", "setting": "[1]", "value": 540},
      {"measurement": "half-life", "setting": "[9]", "value": 42, "unit": "min"},
      {"measurement": "IC50", "setting": "[2]", "value": 0.29, "unit": "nM"},
      {"measurement": "Activity", "setting": "[10]", "value": "inactive"},
      {"measurement": "Activity", "setting": "[3]", "value": "inactive"},
      {"measurement": "Ratio IC50", "setting": "[4]", "value": 62},
      {"measurement": "Ratio IC50", "setting": "[5]", "value": 327},
      {"measurement": "bioavailability", "setting": "[11]", "value": 71, "unit": "%"},
      {"measurement": "clearance", "setting": "[12]", "value": 4.5, "unit": "mL/min/kg"},
      {"measurement": "IC50", "setting": "[6]", "value": 14, "unit": "nM"},
      {"measurement": "bioavailability", "setting": "[13]", "value": 21, "unit": "%"},
      {"measurement": "Ratio IC50", "setting": "[7]", "value": "> 5000"},
      {"measurement": "half-life", "setting": "[14]", "value": 150, "unit": "min"},
      {"measurement": "IC50", "setting": "[8]", "value": 20, "unit": "nM"}
    ]},
    {"smiles": "Cc1cc(N2CCN(C(=O)C(C)C)C(CC(=O)NCc3ccc4c(c3)OCO4)C2)nc(-n2ccnc2)n1", "note": "(stereo unspecified)", "values": [
      {"measurement": "Ratio IC50", "setting": "[1]", "value": 240},
      {"measurement": "IC50", "setting": "[2]", "value": 1.9, "unit": "nM"},
      {"measurement": "Activity", "setting": "[3]", "value": "inactive"},
      {"measurement": "Ratio IC50", "setting": "[4]", "value": 80},
      {"measurement": "Ratio IC50", "setting": "[5]", "value": 120},
      {"measurement": "IC50", "setting": "[6]", "value": 46, "unit": "nM"},
      {"measurement": "Ratio IC50", "setting": "[7]", "value": "> 300"},
      {"measurement": "IC50", "setting": "[8]", "value": 80, "unit": "nM"}
    ]},
    {"smiles": "Cc1cc(N2CCC[C@@H]2CC(=O)NCc2ccc3c(c2)OCO3)nc(-n2ccnc2)n1", "values": [
      {"measurement": "Ratio IC50", "setting": "[1]", "value": 91},
      {"measurement": "IC50", "setting": "[2]", "value": 0.12, "unit": "nM"},
      {"measurement": "Activity", "setting": "[3]", "value": "inactive"},
      {"measurement": "Ratio IC50", "setting": "[4]", "value": 8},
      {"measurement": "Ratio IC50", "setting": "[5]", "value": 27},
      {"measurement": "IC50", "setting": "[6]", "value": 4.5, "unit": "nM"},
      {"measurement": "Ratio IC50", "setting": "[7]", "value": 1000},
      {"measurement": "IC50", "setting": "[8]", "value": 5.9, "unit": "nM"}
    ]},
    {"smiles": "CCc1cc(N2CCC[C@@H]2C(=O)NCCc2ccc3c(c2)OCO3)nc(-n2ccnc2)n1", "values": [
      {"measurement": "Ratio IC50", "setting": "[1]", "value": 170},
      {"measurement": "IC50", "setting": "[2]", "value": 0.52, "unit": "nM"},
      {"measurement": "Activity", "setting": "[3]", "value": "inactive"},
      {"measurement": "Ratio IC50", "setting": "[4]", "value": 67},
      {"measurement": "Ratio IC50", "setting": "[5]", "value": 280},
      {"measurement": "IC50", "setting": "[6]", "value": 16, "unit": "nM"},
      {"measurement": "Ratio IC50", "setting": "[7]", "value": "> 3800"},
      {"measurement": "IC50", "setting": "[8]", "value": 25, "unit": "nM"}
    ]},
    {"smiles": "Cc1cc(N2CCN(C)C(CC(=O)NCc3ccc4c(c3)OCO4)C2)nc(-n2ccnc2)n1", "note": "(stereo unspecified)", "values": [
      {"measurement": "IC50", "setting": "[2]", "value": 12, "unit": "nM"},
      {"measurement": "Activity", "setting": "[3]", "value": "inactive"},
      {"measurement": "Ratio IC50", "setting": "[4]", "value": 72},
      {"measurement": "Ratio IC50", "setting": "[7]", "value": "> 350"},
      {"measurement": "IC50", "setting": "[8]", "value": 340, "unit": "nM"}
    ]},
    {"smiles": "CS(=O)(=O)N1CCN(c2ccnc(-n3ccnc3)n2)C(CC(=O)NCc2ccc3c(c2)OCO3)C1", "note": "(stereo unspecified)", "values": [
      {"measurement": "IC50", "setting": "[2]", "value": 0.7, "unit": "nM"},
      {"measurement": "Activity", "setting": "[3]", "value": "inactive"},
      {"measurement": "Ratio IC50", "setting": "[4]", "value": 12},
      {"measurement": "Ratio IC50", "setting": "[7]", "value": "> 1000"},
      {"measurement": "IC50", "setting": "[8]", "value": 74, "unit": "nM"}
    ]},
    {"smiles": "CN(C)c1ccc(CNC(=O)CC2CCCCN2c2ccnc(-n3ccnc3)n2)cc1", "note": "(stereo unspecified)", "values": [
      {"measurement": "IC50", "setting": "[2]", "value": 66, "unit": "nM"},
      {"measurement": "Activity", "setting": "[3]", "value": "inactive"},
      {"measurement": "Ratio IC50", "setting": "[4]", "value": 29},
      {"measurement": "Ratio IC50", "setting": "[7]", "value": 86},
      {"measurement": "IC50", "setting": "[8]", "value": 245, "unit": "nM"}
    ]},
    {"smiles": "O=C(CC1CCCCN1c1nccc(-n2ccnc2)n1)NCc1ccc2c(c1)OCO2", "note": "(stereo unspecified)", "values": [
      {"measurement": "IC50", "setting": "[2]", "value": 52, "unit": "nM"},
      {"measurement": "Activity", "setting": "[3]", "value": "inactive"},
      {"measurement": "Ratio IC50", "setting": "[4]", "value": 6},
      {"measurement": "Ratio IC50", "setting": "[7]", "value": "> 500"},
      {"measurement": "IC50", "setting": "[8]", "value": 220, "unit": "nM"}
    ]},
    {"smiles": "COc1ccc(CCNC(=O)CC2CCCCN2c2ccnc(-n3ccnc3)n2)cc1OC", "note": "(stereo unspecified)", "values": [
      {"measurement": "IC50", "setting": "[2]", "value": 12, "unit": "nM"},
      {"measurement": "Activity", "setting": "[3]", "value": "inactive"},
      {"measurement": "Ratio IC50", "setting": "[4]", "value": 1},
      {"measurement": "Ratio IC50", "setting": "[7]", "value": 120},
      {"measurement": "IC50", "setting": "[8]", "value": 680, "unit": "nM"}
    ]},
    {"smiles": "O=C(CC1CCCCN1c1cc(C(F)(F)F)nc(-n2ccnc2)n1)NCc1ccc2c(c1)OCO2", "note": "(stereo unspecified)", "values": [
      {"measurement": "IC50", "setting": "[2]", "value": 180, "unit": "nM"},
      {"measurement": "Activity", "setting": "[3]", "value": "inactive"},
      {"measurement": "Ratio IC50", "setting": "[4]", "value": "> 31"},
      {"measurement": "Ratio IC50", "setting": "[7]", "value": "> 310"},
      {"measurement": "IC50", "setting": "[8]", "value": 320, "unit": "nM"}
    ]},
    {"smiles": "O=C(CC1CNCCN1c1ccnc(-n2ccnc2)n1)NCc1ccc2c(c1)OCO2", "note": "(stereo unspecified)", "values": [
      {"measurement": "IC50", "setting": "[2]", "value": 0.55, "unit": "nM"},
      {"measurement": "Activity", "setting": "[3]", "value": "inactive"},
      {"measurement": "Ratio IC50", "setting": "[4]", "value": 7},
      {"measurement": "Ratio IC50", "setting": "[7]", "value": 1200},
      {"measurement": "IC50", "setting": "[8]", "value": 70, "unit": "nM"}
    ]}
  ]
}
